HTRA1 inh = HTRA1 serine protease inhibitors, primary screen, biochemical, fluorescence polarization, HTS; Q92743; recombinant HTRA1, FP-rhodamine activity-based probe; inhibition, % at 5.96 µM; actives 0.5% (n = 340,000); AID 504803, 2011; in the data active = inhibition above about 36%;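 note: 0% = enzyme with DMSO and 100% = wells lacking enzyme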
TCR-CD3 inh = inhibitors of human TCR-CD3 interaction, primary screen, biochemical, fluorescence, TAMRA-labeled TCR probe | T-cell receptor (TCR) | inhibition, % at 9.4 µM | actives 0.37% (n = 360,000) | AID 651800, 2012; in the data active = inhibition above about 19%;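 note: recombinant mutant TCR 2C K166C tagged with TAMRA read by polarization; 0% = receptor in buffer alone and 100% = receptor with positive control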
rCAG RNA binder = binders of r(CAG) RNA repeats, primary screen, biochemical, fluorescence | r(CAG) RNA repeat, TO-PRO-1 dye displacement fluorescence | inhibition, % at 3 µM | actives 1.3% (n = 370,000);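 active = inhibition above the plate cutoff, the mean of all test compounds on that plate plus 3 SD, cut at about 35% in these data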;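 note: 0% = DMSO alone and 100% = 100 µM mitoxantrone as full dye displacement; higher means more dye released from RNA so lower well fluorescence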
PRMT1 FP inh = PRMT1 methyltransferase inhibitors, primary screen, biochemical, fluorescence polarization; Protein arginine N-methyltransferase 1 (Homo sapiens), Q99873; recombinant PRMT1, activity-based probe fluorescence polarization; inhibition, % at 2.79 µM; actives 1.3% (n = 370,000); AID 652257, 2013;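 active = inhibition above about 21% made by adding two undisclosed values, limit read from the data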
Target sequence (Q99873 whole entry, looked up): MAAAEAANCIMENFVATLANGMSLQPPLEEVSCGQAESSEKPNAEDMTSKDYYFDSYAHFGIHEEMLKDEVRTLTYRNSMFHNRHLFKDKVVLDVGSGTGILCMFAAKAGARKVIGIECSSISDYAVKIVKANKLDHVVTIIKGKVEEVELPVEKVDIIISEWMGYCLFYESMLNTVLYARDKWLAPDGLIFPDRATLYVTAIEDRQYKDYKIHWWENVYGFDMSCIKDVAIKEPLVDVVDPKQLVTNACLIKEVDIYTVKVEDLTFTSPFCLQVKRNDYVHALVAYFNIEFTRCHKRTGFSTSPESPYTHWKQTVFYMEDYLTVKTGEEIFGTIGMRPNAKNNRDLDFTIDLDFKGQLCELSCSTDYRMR
ABHD4 inh = ABHD4 inhibitors, primary screen, biochemical, fluorescence polarization, mouse | inhibition, % at 8.92 µM | (Lyso)-N-acylphosphatidylethanolamine lipase (Mus musculus), Q8VD66 | AID 720543, 2013 | purified mABHD4, FP-Rh probe fluorescence polarization | actives 0.54% (n = 370,000);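 active = inhibition exceeding the mean over every tested compound plus 3 SD, cut at about 30% in these data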;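 note: 0% = plate median of compound wells and 100% = S159A mutant with DMSO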
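Assay system: wild-type mouse ABHD4 protein; compound: single nominal dose of 8.92 µM, 0.89% DMSO final; schedule: 45 min + 60 min at 25 °C; measured by: FP readout, ex 525 nm / em 598 nm; evaluation: % inhibition of FP-Rh probe binding versus controls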
SIAE inh = human SIAE inhibitors, primary screen, biochemical, fluorescence polarization, FP-Rh probe, 1536-well HTS. inhibition, % at 9.66 µM. actives 0.69% (n = 370,000). Sialate O-acetylesterase (Homo sapiens), Q9HAT2. SIAE FP-Rh probe binding;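 active = inhibition above a cutoff: mean of compounds within the control limits plus 3 SD of those, cut at about 17% in these data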;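 note: 0% = plate median of compound wells and 100% = probe without SIAE protein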
HTRA1 inh conf = HTRA1 protease inhibitors, retest, confirmation, biochemical, fluorescence polarization; shares compounds with HTRA1 inh; recombinant HTRA1, FP-rhodamine activity-based probe; inhibition, % at 5.96 µM; actives 66% (n = 1,600); AID 540248, 2011;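 active = mean inhibition over three repeats above a set limit taken from the earlier primary screen, cut at about 37% in these data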;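 note: 0% = HTRA1 with DMSO and 100% = wells lacking HTRA1; inhibitors block probe binding so polarization drops and inhibition rises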
The depositor's hits bear a star; . = no result shown. The list is not random: actives were taken first. Their share in the collection is about 3.5%.

SMILES | HTRA1 inh | TCR-CD3 inh | rCAG RNA binder | PRMT1 FP inh | ABHD4 inh | SIAE inh | HTRA1 inh conf
O=C(c1ccc(F)cc1Cl)N1CCC(Oc2cccnc2)CC1 | . | . | -1 | -7 | 2 | -2 | .
CCCC(=O)NC(c1cccs1)c1cc([N+](=O)[O-])c2cccnc2c1O (stereo not drawn) | 36* | 0 | 8 | 5 | 12 | 8 | 51*
Cc1cc2nc(C(C)(C)C)c(Cc3cccc(Cl)c3)n2c(C)c1Br | . | -6 | 4 | 4 | 3 | -3 | .
CC(C)c1ccc(C(=O)Nc2cc(Cl)ccc2C(=O)O)cc1 | . | . | . | 0 | -29 | -27 | .
O=C(C[n+]1ccc(CCSc2ccc(F)cc2)cc1)c1ccccc1 | 37* | . | . | . | . | . | 60*
COCCN(CCOC)C(=O)[C@@H](Cc1ccccc1)NC(=O)[C@H]1O[C@@H](n2ccc(N)nc2=O)[C@H](O)[C@@H]1O | . | -3 | 2 | -1 | -5 | 5 | .
Cc1ccc2sc(C)[n+](CCCS(=O)(=O)[O-])c2c1 | 4 | 2 | 9 | 38* | -3 | -6 | .
COC(=O)[C@]12C[C@H](CC(=O)N3CCN(C(=O)C4CC4)CC3)C(=O)N(CCC3=CCCCC3)C1=C[C@H](C1CCCC1)O[C@@H]2C | . | . | 5 | 5 | 1 | 1 | .
CN1CCN(C(c2ccccn2)c2cc(Cl)c3cccnc3c2O)CC1 (stereo not drawn) | 39* | -6 | 2 | 3 | 11 | 11 | 66*
O=C(Oc1ccc(OC(=O)c2ccco2)c(S(=O)(=O)c2ccc(Br)cc2)c1)c1ccco1 | 42* | . | . | . | . | . | 51*
O=C(OC1CC2CCC(C1)[N+]21CCCC1)C(O)(c1ccccc1)c1ccccc1 (stereo not drawn) | . | . | 4 | -6 | -6 | 3 | .
CC(=O)Nc1sc2c(c1-c1nc3ccccc3s1)CCOC2 | . | . | . | 12 | -5 | -5 | .
Cc1sc2nc(SCC(=O)Nc3ccc(S(N)(=O)=O)cc3)[nH]c(=O)c2c1C | -7 | 10 | 19 | 0 | -3 | -17 | .
C=CCCC1(CCC)C(=O)/C(=C(\O)c2ccccc2)C(=O)C(CCC)=C1OC (stereo not drawn) | . | . | 10 | -2 | 4 | 3 | .
Cc1[nH][nH]c(=O)c1C(c1ccc(-c2ccc(Cl)c(Cl)c2)o1)c1c(C)[nH][nH]c1=O | 40* | 1 | 38* | 13 | 17 | 21* | 37*
O=S(=O)(c1ccc(N=C2NN=C(c3cc(F)ccc3F)CS2)cc1)N1CCOCC1 | . | 5 | 21 | 55* | -36 | -23 | .
Cc1ccc(N=C2C(=O)Nc3ccccc32)cc1C | -7 | -5 | 2 | 0 | -7 | 2 | .
CCCC1CCC2(CCCN2CCOC(=O)Nc2ccc(F)cc2)CC1 (stereo not drawn) | . | . | . | -4 | 4 | 1 | .
Cc1cc2cc(CNC(=S)Nc3ccc(OC(F)(F)F)cc3)ccc2n1C | 41* | 6 | 24 | 12 | 15 | 1 | 11
Cc1cccc(NC(=O)CSc2nnc(-c3ccco3)c(-c3ccco3)n2)c1C | 50* | . | . | . | . | . | 14
CC(C)(C)C(=O)NC1CCCCN(Cc2ccc(Cl)cc2)C1=O (stereo not drawn) | . | . | 0 | -1 | 2 | -3 | .
CC1(C)CC(=O)C2=C(C1)N=C1c3ccccc3C(=O)C1C2c1ccc(Cl)cc1 (stereo not drawn) | 52* | -1 | 2 | 5 | 6 | 13 | 51*
Nc1c(S(=O)(=O)O)cc(NC(=O)c2ccccc2)c2c1C(=O)c1ccccc1C2=O | 55* | . | . | . | . | . | 72*
N/C(=N/OC(=O)c1ccccc1Cl)c1ncc([N+](=O)[O-])s1 | 57* | 3 | 1 | 0 | 2 | 3 | 34
Cc1ccc(-c2c(C(=O)O)c(C(=O)O)c3n2CSC3)cc1 | 7 | 8 | 7 | 24* | 5 | -1 | .
